In ChEMBL document CHEMBL1142888, “Synthesis, antimicrobial, and anti-inflammatory activities of novel 2-(1-adamantyl)-5-substituted-1,3,4-oxadiazoles and 2-(1-adamantylamino)-5-substituted-1,3,4-thiadiazoles” (2007) one finds zone of inhibition, Activity and MIC data, which are given here for seven molecules.

For experiment [1], the system named is Staphylococcus aureus. The experiment in a line: Antimicrobial activity against Staphylococcus aureus IFO 3060 at 200 ug/disc after 24 hrs. It is filed as functional. The following applies: IFO 3060, 24 h, read-out: IZ.
Experiment [2] deals with Bacillus subtilis. Description: Antimicrobial activity against Bacillus subtilis IFO 3007 at 200 ug/disc after 24 hrs. The class given is functional. To be noted: IFO 3007, 24 h, read-out: IZ.
Experiment [3] relates to Escherichia coli. The experiment in a line: Antimicrobial activity against Escherichia coli IFO 3301 at 200 ug/disc after 24 hrs. It is filed as functional. To be noted: IFO 3301, 24 h, read-out: IZ.
In experiment [4] the test system is Pseudomonas aeruginosa. Description: Antimicrobial activity against Pseudomonas aeruginosa IFO 3448 at 200 ug/disc. It is filed as functional. To be noted: read-out: IZ.
In experiment [5] the test system is Candida albicans. The experiment in a line: Antimicrobial activity against Candida albicans IFO 0583 at 200 ug/disc after 48 hrs. The class given is functional. To be noted: IFO 0583, 48 h, read-out: IZ.
The subject of experiment [6] is Rattus norvegicus. Description: Antiinflammatory effect on carrageenan-induced paw oedema Sprague-Dawley rat assessed as reduction of paw oedema at 20 mg/kg, ip. It is filed as functional. On the set-up: scale not given: the % may be the effect or the level left. The following applies: route intraperitoneal. Summed up:
(§1)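 Rats in groups of five, acclimatised two days, given compound (20, 40, 60 mg/kg) or indomethacin (10 mg/kg) i.p. as suspension in 1 ml 0.5% aqueous carboxymethyl cellulose 1 h before 0.1 ml 1% carrageenin in saline into right hind plantar tissue; left paw got saline. Paw volume by water plethysmometer at 4 h; % protection vs vehicle control; mean ± S.E.M., Student's t test.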

For experiment [7], the system named is Rattus norvegicus. Description: Antiinflammatory effect on carrageenan-induced paw oedema Sprague-Dawley rat assessed as reduction of paw oedema at 40 mg/kg, ip. It is filed as functional. More on the design: scale not given: the % may be the effect or the level left. The following applies: route intraperitoneal. The procedure, abridged:
as §1
(In general: The carrageenan paw model is a standard test of acute inflammation.)

For experiment [8], the system named is Rattus norvegicus. Description: Antiinflammatory effect on carrageenan-induced paw oedema Sprague-Dawley rat assessed as reduction of paw oedema at 60 mg/kg, ip. To be noted: route intraperitoneal. On the set-up: scale not given: the % may be the effect or the level left. The class given is functional. The procedure, abridged: as §1
In experiment [9] the test system is Bacillus subtilis. The experiment in a line: Antimicrobial activity against Bacillus subtilis IFO 3007 after 24 hrs. The class given is functional. The following applies: IFO 3007, 24 h.
For experiment [10], the system named is Candida albicans. Description: Antimicrobial activity against Candida albicans IFO 0583 after 48 hrs. The class given is functional. To be noted: IFO 0583, 48 h.
For experiment [11], the system named is Staphylococcus aureus. The experiment in a line: Antimicrobial activity against Staphylococcus aureus IFO 3060 after 24 hrs. The class given is functional. The following applies: IFO 3060, 24 h.
Experiment [12] concerns Escherichia coli. The experiment in a line: Antimicrobial activity against Escherichia coli IFO 3301 after 24 hrs. The following applies: IFO 3301, 24 h. The class given is functional.
In experiment [13] the test system is Staphylococcus aureus. The experiment in a line: Antimicrobial activity against Staphylococcus aureus IFO 3060 at 100 ug/disc after 24 hrs. The class given is functional. To be noted: IFO 3060, 24 h, read-out: IZ.
Experiment [14] deals with Bacillus subtilis. Description: Antimicrobial activity against Bacillus subtilis IFO 3007 at 100 ug/disc after 24 hrs. It is filed as functional. To be noted: IFO 3007, 24 h, read-out: IZ.
Experiment [15] relates to Escherichia coli. Description: Antimicrobial activity against Escherichia coli IFO 3301 at 100 ug/disc after 24 hrs. It is filed as functional. To be noted: IFO 3301, 24 h, read-out: IZ.
In experiment [16] the test system is Pseudomonas aeruginosa. The experiment in a line: Antimicrobial activity against Pseudomonas aeruginosa IFO 3448 at 100 ug/disc. It is filed as functional. To be noted: read-out: IZ.
Experiment [17] concerns Pseudomonas aeruginosa. Description: microbe, parasite or virus in culture. To be noted: IFO 3448.
Experiment [18] concerns Candida albicans. The experiment in a line: Antimicrobial activity against Candida albicans IFO 0583 at 100 ug/disc after 48 hrs. It is filed as functional. The following applies: IFO 0583, 48 h, read-out: IZ.
In experiment [19] the test system is Rattus norvegicus. Description: Antiinflammatory effect on carrageenan-induced paw oedema Sprague-Dawley rat assessed as reduction of paw oedema at 10 mg/kg, ip. To be noted: route intraperitoneal. It is filed as functional. More on the design: scale not given: the % may be the effect or the level left. Summed up:
as §1

Values after ≈ are worked out from the molar mass of the structure shown.

Consider `c1csc(-c2nnc(C34CC5CC(CC(C5)C3)C4)o2)c1`, for which the zone of inhibition at 200 µg/disc with Staphylococcus aureus [1] was determined as 14 mm; in the experiment with Bacillus subtilis [2], 18 mm; in the experiment with Escherichia coli [3], 11 mm; in the experiment on Pseudomonas aeruginosa [4], 12 mm; in the experiment on Candida albicans [5] it was 16 mm. For the same molecule, the Activity in the experiment on Rattus norvegicus [6] is recorded as 35.95%; in the experiment on Rattus norvegicus [7] it was 49.77%; in the experiment on Rattus norvegicus [8], 63.72%. Besides, the MIC in the experiment on Bacillus subtilis [9] and against Candida albicans [10] was 2 µg/mL (≈ 6.98 µM) each time.

On to `O=C(NNC(=S)NC12CC3CC(CC(C3)C1)C2)c1ccc([N+](=O)[O-])cc1`, for which the zone of inhibition at 200 µg/disc was 20 mm with Staphylococcus aureus [1]; 24 mm in the experiment with Bacillus subtilis [2]; 19 mm with Escherichia coli [3]; 15 mm in the experiment on Pseudomonas aeruginosa [4]; less than 10 mm with Candida albicans [5]. Also, the Activity with Rattus norvegicus [6] is listed as 0.76%. Further, the figures for the MIC in the experiment on Staphylococcus aureus [11], in the experiment with Bacillus subtilis [9] and with Escherichia coli [12] were 1 µg/mL (≈ 2.67 µM), 0.5 µg/mL (≈ 1.34 µM) and 2 µg/mL (≈ 5.34 µM), respectively.

Take `O=[N+]([O-])c1ccc(-c2nnc(NC34CC5CC(CC(C5)C3)C4)s2)cc1`: the zone of inhibition at 200 µg/disc with Staphylococcus aureus [1] was 16 mm; with Bacillus subtilis [2], 18 mm; with Escherichia coli [3] it was 17 mm; in the experiment with Pseudomonas aeruginosa [4] it was 12 mm; with Candida albicans [5] it was less than 10 mm. Besides, the Activity is 9.11% with Rattus norvegicus [6], 10.1% in the experiment on Rattus norvegicus [7] and 10.74% in the experiment with Rattus norvegicus [8]. The MIC against Staphylococcus aureus [11] worked out at 2 µg/mL (≈ 5.61 µM); in the experiment with Bacillus subtilis [9], 2 µg/mL (≈ 5.61 µM); with Escherichia coli [12] it was 1 µg/mL (≈ 2.81 µM).

Turning to `O=C(NNC(=S)NC12CC3CC(CC(C3)C1)C2)c1ccccc1`, the zone of inhibition at 200 µg/disc in the experiment with Staphylococcus aureus [1] is less than 10 mm; in the experiment with Bacillus subtilis [2], 22 mm; with Escherichia coli [3], 16 mm; in the experiment on Pseudomonas aeruginosa [4], less than 10 mm; in the experiment on Candida albicans [5] it was less than 10 mm. Moreover, the Activity is 2.32% in the experiment on Rattus norvegicus [6] and 1.8% with Rattus norvegicus [7]. Also, the values for the MIC against Bacillus subtilis [9] and against Escherichia coli [12] were 1 µg/mL (≈ 3.04 µM) and 4 µg/mL (≈ 12.1 µM), respectively.

In the case of `CC1(C)S[C@@H]2[C@H](NC(=O)[C@H](N)c3ccccc3)C(=O)N2[C@H]1C(=O)O` [AMPICILLIN], the zone of inhibition at 100 µg/disc is 19 mm in the experiment on Staphylococcus aureus [13], 18 mm with Bacillus subtilis [14], 16 mm in the experiment with Escherichia coli [15] and 15 mm in the experiment on Pseudomonas aeruginosa [16]. The MIC with Staphylococcus aureus [11] was 1 µg/mL (≈ 2.86 µM); in the experiment with Bacillus subtilis [9], 0.5 µg/mL (≈ 1.43 µM); against Pseudomonas aeruginosa [17], 2 µg/mL (≈ 5.72 µM).

Take `Clc1ccccc1C(c1ccccc1)(c1ccccc1)n1ccnc1` [CLOTRIMAZOLE]: the zone of inhibition at 100 µg/disc in the experiment with Candida albicans [18] is 21 mm. In the experiment on Candida albicans [10], this molecule showed an MIC of 2 µg/mL (≈ 5.8 µM).

For the molecule `COc1ccc2c(c1)c(CC(=O)O)c(C)n2C(=O)c1ccc(Cl)cc1` [INDOMETHACIN], the Activity in the experiment with Rattus norvegicus [19] amounted to 60.4%.
